For experiment [1], the target named is T1, Peroxisome proliferator-activated receptor gamma (Mus musculus, UniProt P37238).
T1 sequence (P37238 whole entry): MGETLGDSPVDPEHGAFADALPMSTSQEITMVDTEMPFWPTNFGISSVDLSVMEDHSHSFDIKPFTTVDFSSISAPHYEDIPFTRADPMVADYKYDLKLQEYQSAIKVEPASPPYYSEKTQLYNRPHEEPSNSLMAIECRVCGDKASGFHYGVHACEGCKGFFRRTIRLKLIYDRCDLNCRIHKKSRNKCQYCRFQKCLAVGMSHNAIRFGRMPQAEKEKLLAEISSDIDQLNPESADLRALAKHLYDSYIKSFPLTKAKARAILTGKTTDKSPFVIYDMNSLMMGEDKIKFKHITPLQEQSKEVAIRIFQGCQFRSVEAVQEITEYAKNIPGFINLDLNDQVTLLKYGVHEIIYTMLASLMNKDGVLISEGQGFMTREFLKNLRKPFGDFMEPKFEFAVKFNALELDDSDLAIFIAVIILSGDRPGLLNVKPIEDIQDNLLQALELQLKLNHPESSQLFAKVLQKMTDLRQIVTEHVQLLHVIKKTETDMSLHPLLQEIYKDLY
Briefly: Agonist activity at mouse PPARgamma expressed in HEK293 cells co-expressing with Gal4 reporter vector after 24 hrs by dual-luciferase reporter assay. It counts as cell-based. The essentials: (§1)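 HEK-293 cells grown in DMEM with 10% FBS at 37 °C under 5% CO2 and plated at 1 × 10^4 cells/well. Cells co-transfected with pCMX-Gal-mPPARγ-LBD and MH100×4TK-Luc reporter, using Renilla as internal control. Compounds added at a range of concentrations for 24 h, then dual-luciferase read-out. EC50 is the concentration giving half-maximal fold activation; Emax is the maximal fold activation. Means ± SD from four independent experiments.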
A general note: Reporter assays use an easily measured gene product as a stand-in for the process of interest.

The target in experiment [2] is T2, Peroxisome proliferator-activated receptor gamma (Mus musculus) (UniProt P37238).
T2 sequence (whole entry): T1 sequence (P37238 whole entry)
Briefly: Agonist activity at mouse PPARgamma expressed in HEK293 cells co-expressing with Gal4 reporter vector assessed as fold activation after 24 hrs by dual-luciferase reporter assay. Format: cell-based. In short, it runs like this: as §1

Experiment [3] in a line: Inhibition of Saccharomyces cerevisiae alpha-glucosidase.

A value given as a limit tells only on which side of the number the result lay.

As a reminder, the EC50 is the concentration giving half of the maximal effect. High values mean weaker potency, low ones greater potency. Usually IC50 stands for the point on the concentration scale where inhibition reaches its midpoint. A lower IC50 goes with higher potency.

In experiment [1], `C=C1[C@@H](CC/C(C)=C/CO)[C@@]2(C)CCC[C@](C)(C(=O)O)[C@@H]2[C@H](OC(=O)c2ccccc2)[C@H]1OC(C)=O` returned an EC50 of 0.9 µM. For the same compound, the Emax in experiment [2] came out at 24.7. Consider `O=c1cc(-c2ccc(O)cc2)oc2c([C@@H]3OC[C@H](O)[C@H](O)[C@H]3O)c(O)cc(O)c12`, for which, in experiment [1], the 50% effective concentration (EC50) was over 100 µM.

Consider `O=c1cc(-c2ccc(O)cc2)oc2cc(O)c(O)c(O)c12` [SCUTELLAREIN], for which the EC50 in experiment [1] was 16.4 µM. The Emax in experiment [2] came to 3.4. In experiment [1], `O=c1cc(-c2ccc(O)c(O)c2)oc2cc(O)cc(O)c12` [LUTEOLIN] registered a half-maximal effective concentration (EC50) of 2.3 µM. Besides, in experiment [2], the Emax is 7.6. `COc1ccc(-c2cc(=O)c3c(O)c(OC)c(O)c(OC)c3o2)cc1O` yielded an EC50 in experiment [1] of 4.3 µM. Also, the Emax in experiment [2] came to 2. In experiment [1], `C=C1C[C@@H](OC(=O)c2ccccc2)[C@@H]2[C@](C)(CCC[C@@]2(C)C(=O)O)[C@@H]1CC/C(C)=C/CO` [SCOPARIC ACID A] came in with an EC50 of over 100 µM. `COc1c(O[C@@H]2O[C@H](CO)[C@@H](O)[C@H](O)[C@H]2O)cc2oc(-c3ccc(O)cc3)cc(=O)c2c1O` [HISPIDULOSIDE]: in experiment [1], the concentration giving a half-maximal response (EC50) was over 100 µM.

On to `CN(CCOc1ccc(CC2SC(=O)NC2=O)cc1)c1ccccn1` (centres undefined), for which the Emax in experiment [2] was found to be 11.8. `COc1ccc(-c2cc(=O)c3c(O)c(OC)c(O[C@@H]4O[C@H](CO[C@@H]5O[C@@H](C)[C@H](O)[C@@H](O)[C@H]5O)[C@@H](O)[C@H](O)[C@H]4O)cc3o2)cc1` [PECTOLINARIN]: in experiment [1], the EC50 was over 100 µM. `O=c1cc(-c2ccc(O)cc2)oc2cc(O)cc(O)c12` [APIGENIN]: the EC50 in experiment [1] was determined as 24.9 µM. For the same compound, the Emax in experiment [2] stood at 3.4.

For `C[C@H]1O[C@H](O[C@H]2[C@H](O)[C@@H](O)[C@@H](O[C@H]3[C@H](O)[C@@H](O)C(O)O[C@@H]3CO)O[C@@H]2CO)[C@H](O)[C@@H](O)[C@@H]1N[C@H]1C=C(CO)[C@@H](O)[C@H](O)[C@H]1O` (some centres undefined) [ACARBOSE], the half-maximal inhibitory concentration (IC50) in experiment [3] came to 3760 µM. In experiment [1], `C=C(C)[C@@H]1CC[C@]2(C(=O)O)CC[C@]3(C)[C@H](CC[C@@H]4[C@@]5(C)CC[C@H](O)C(C)(C)[C@@H]5CC[C@]43C)[C@@H]12` [BETULINIC ACID] returned an EC50 of over 100 µM. Consider `COc1c(O)cc2oc(-c3ccc(O)cc3)cc(=O)c2c1O` [HISPIDULIN], for which the EC50 in experiment [1] was 7.3 µM. In addition, the Emax in experiment [2] was 11.3.

In experiment [1], `C[C@@]12CC[C@]3(C1)[C@H](CC2=O)C[C@@H](OC(=O)c1ccccc1)[C@@H]1[C@]3(C)CCC[C@]1(C)C(=O)O` [4-EPI-SCOPADULCIC ACID B] registered an EC50 of over 100 µM. In addition, in experiment [3], the IC50 was 14.6 µM. The compound `CC(=O)O[C@@H]1[C@@H](OC(=O)c2ccccc2)[C@@H]2[C@](C)(CCC[C@@]2(C)C(=O)O)[C@H](CC/C(C)=C/CO)[C@@]12CO2` registered an EC50 in experiment [1] of over 100 µM. Same read-out and setting: in the case of `C=C1[C@@H](CC/C(C)=C/CO)[C@@]2(C)CCC[C@](C)(C(=O)O)[C@@H]2[C@H](OC(=O)c2ccccc2)[C@H]1O` it was over 100 µM; in that of `COc1ccc(-c2oc3cc(O)cc(O)c3c(=O)c2O[C@@H]2O[C@H](COC(=O)/C=C/c3ccc(O)cc3)[C@@H](O)[C@H](O)[C@H]2O)cc1OC`, over 100 µM.
